Published values collected from several papers.
HTR1E: 5-hydroxytryptamine receptor 1E (HTR1E, Homo sapiens, UniProt P28566)
BACE1: Beta-secretase 1 (BACE1, Homo sapiens, UniProt P56817)

Cc1c2oc3c(C)ccc(C(=O)N[C@@H]4C(=O)N[C@H](C(C)C)C(=O)N5CCC[C@H]5C(=O)N(C)CC(=O)N(C)[C@@H](C(C)C)C(=O)O[C@@H]4C)c3nc-2c(C(=O)N[C@@H]2C(=O)N[C@H](C(C)C)C(=O)N3CCC[C@H]3C(=O)N(C)CC(=O)N(C)[C@@H](C(C)C)C(=O)O[C@@H]2C)c(N)c1=O — Kd (Palmitoyl-protein thioesterase 1 (Homo sapiens, UniProt P50897); binding; MST): 0.235 µM
CCN(CC)C(=O)N[C@H]1C[C@@H]2c3cccc4[nH]cc(c34)C[C@H]2N(C)C1 — EC50 (HTR1E; G protein activation; agonist; BRET): 1.81 µM
CNC(=O)c1ccc(-c2cnn3ccc(C(=O)N(C)c4ccc(Cl)c(C(=O)O)c4)cc23)cc1 — IC50 (Non-receptor tyrosine-protein kinase TYK2 (TYK2, Homo sapiens, UniProt P29597); enzyme activity; inhibitor): > 30 µM
CC[C@H](C)[C@H](NC(=O)[C@H](CO)NC(=O)CNC(=O)[C@@H](NC(=O)[C@@H](NC(=O)[C@@H](NC(=O)CN)[C@@H](C)O)C(C)C)[C@@H](C)O)C(=O)N[C@@H](CC(C)C)C(=O)N[C@H](C(=O)N1CCC[C@H]1C(=O)N[C@H](C(=O)N[C@@H](CC(=O)O)C(=O)N[C@@H](Cc1ccc(O)cc1)C(=O)NCC(=O)N[C@H]1CSSC[C@@H](C(=O)N[C@@H](CO)C(=O)N[C@H](C(=O)N[C@@H](C)C(=O)N[C@@H](CCSC)C(=O)N[C@@H](Cc2ccc(O)cc2)C(=O)NCC(=O)NCC(=O)N[C@H](C(=O)N[C@H](C(=O)N[C@@H](CC(=O)O)C(=O)N2CCC[C@H]2C(=O)N[C@H](C(=O)N[C@@H](CCCNC(=N)N)C(=O)N[C@@H](Cc2ccccc2)C(=O)N2CCC[C@H]2C(=O)N[C@@H](CC(N)=O)C(=O)N[C@@H](C)C(=O)N[C@@H](Cc2c[nH]c3ccccc23)C(=O)N[C@@H](CCCNC(=N)N)C(=O)N[C@@H](CCC(=O)O)C(=O)N[C@@H](CC(C)C)C(=O)O)[C@@H](C)CC)[C@@H](C)CC)C(C)C)C(C)C)NC(=O)[C@H](CC(C)C)NC(=O)[C@H](Cc2ccccc2)NC(=O)[C@@H]2CCCN2C(=O)[C@H](CC(N)=O)NC(=O)[C@H](Cc2ccccc2)NC1=O)[C@@H](C)CC)[C@@H](C)O — IC50 (Neutrophil elastase (ELANE, Homo sapiens, UniProt P08246); enzyme activity; inhibitor): > 100 µM
c1ccc(-c2nnc(CN3CCN(c4ccccc4)CC3)o2)cc1 — IC50 (BACE1; enzyme activity; inhibitor; FRET): 4.79 µM
Cn1cc(-c2cc(C(=O)NN=Cc3cccc([N+](=O)[O-])c3)no2)c2ccccc21 — IC50 (BACE1; enzyme activity; inhibitor; FRET): > 100 µM
CC(N)Cc1c[nH]c2ccc(OCc3cccs3)cc12 (stereo not drawn) — EC50 (HTR1E; G protein activation; agonist; BRET): 3.99 µM
COC(=O)c1cc(N(C)C(=O)c2ccn3ncc(-c4ccc(C(=O)O)cc4)c3c2)ccc1Cl — IC50 (Epidermal growth factor receptor (EGFR, Homo sapiens, UniProt P00533); enzyme activity; inhibitor): > 30 µM
COc1cccc(C=NNC(=O)c2cc(-c3cn(C)c4ccccc34)on2)c1OC — IC50 (BACE1; enzyme activity; inhibitor; FRET): 8.28 µM
C=CC(=O)N[C@H]1C=C(C)c2c(-c3cnc4ccccc4c3)c3c(N)ncnc3n2C1 — IC50 (Epidermal growth factor receptor (EGFR, Homo sapiens, UniProt P00533, L858R/T790M); enzyme activity; inhibitor): 0.0011 µM
O=C(O)C(F)(F)C(F)(F)C(F)(F)C(F)(F)C(F)(F)C(F)(F)C(F)(F)F — IC50 (Aldo-keto reductase family 1 member C4 (AKR1C4, Homo sapiens, UniProt P17516); enzyme activity; inhibitor): ≥ 50 µM
CNC(=O)c1ccc(-c2cnn3ccc(C(=O)N(C)c4ccc(Cl)c(C(=O)OC)c4)cc23)cc1 — IC50 (Wee1-like protein kinase (WEE1, Homo sapiens, UniProt P30291); enzyme activity; inhibitor): > 30 µM
